Assay results from different studies.
Each line is one published result; the experiments were not run side by side.

Compound | test | test system | setting | quantity | value
Cn1nccc1-c1nc(N2CCC(c3ccccn3)C2)c2ccccc2n1 (centres unmarked) | metabolic stability | human, liver microsomes | – | microsomal CLint | 59 µL/min/mg
C[C@H](C(=O)N[C@@H]1COc2ccccc2[C@H]1S(C)(=O)=O)c1ccc(F)cc1 | metabolic stability | rat, liver microsomes | 1 µM | microsomal CLint | 55 µL/min/mg
Fc1ccc(Nc2c(Cn3cccn3)nc3ccccn23)cc1 | metabolic stability | rat, hepatocytes | – | hepatocyte CLint | 51 µL/min/10⁶ cells
CCOC(=O)C1=C(C)N/C(=C/c2cc(C)n(Cc3ccc(C(F)(F)F)cc3)c2C)C1=O | HPLC | – | pH 7.4 | chromatographic logD | 3.5
COc1ccn2c(Nc3ccccc3F)c(-c3ccncn3)nc2c1 | metabolic stability | rat, hepatocytes | – | hepatocyte CLint | 170 µL/min/10⁶ cells
N#CC1CCCN(c2nc(-c3ccccn3)nc3ccccc23)C1 (centres unmarked) | metabolic stability | human, liver microsomes | – | microsomal CLint | 48 µL/min/mg
Cc1ccc(C(=O)N(CCCN)[C@@H](c2oc3cc(Cl)ccc3c(=O)c2Cc2ccccc2)C(C)C)cc1 | – | human, plasma | intravenous, 8 mg/m², single dose, patients, infusion | clearance | 23.1 mL/min
Oc1ccc(-c2nc(N3CCC(c4ccccn4)C3)c3ccccc3n2)cc1 (centres unmarked) | metabolic stability | human, liver microsomes | – | microsomal CLint | 99 µL/min/mg
c1cnc2ccc(Nc3nc(NC4CC4)c4nc[nH]c4n3)cc2c1 | – | human, plasma | oral, 100 mg/m², patients | CL/F | 35.1 L/h
CS(=O)(=O)CCC#N | – | human, plasma | oral, 100 mg, single dose, fasted | CL/F | 0.3 mL/min/kg
Cn1cnc(-c2nc3ccccn3c2Nc2ccc(F)cc2)c1 | metabolic stability | rat, hepatocytes | – | hepatocyte CLint | 14 µL/min/10⁶ cells
NC(=O)C1CCN(c2nc(-c3ccccn3)nc3ccccc23)C1 (centres unmarked) | metabolic stability | human, liver microsomes | – | microsomal CLint | 37 µL/min/mg
CN(c1ccc(F)cc1)c1c(-c2cccc(F)n2)nc2ccccn12 | metabolic stability | rat, hepatocytes | – | hepatocyte CLint | > 300 µL/min/10⁶ cells
Cc1c(C(=O)NN2CCCCC2)nc(-c2ccc(Cl)cc2Cl)n1-c1ccc(OCc2ccccc2)cc1 | shake flask | aqueous buffer | pH 7.4 | logD | > 5.3
OC[C@H]1O[C@@H](c2ccc(Cl)c(Cc3ccc(O[C@H]4CCOC4)cc3)c2)[C@H](O)[C@@H](O)[C@@H]1O | – | human, urine | oral, 10 mg, single dose | renal clearance | 24.5 mL/min
C[C@@H](C(=O)N1Cc2c(-c3ccc(C(=O)N4CCCc5ccccc54)cc3)cnn2C[C@@H]1C)c1ccccc1 | HPLC | – | pH 7.4 | chromatographic logD | 4.8
Clc1cccc(-c2c(-c3ccccn3)nc3n2CCC3)c1 | metabolic stability | rat, hepatocytes | – | hepatocyte CLint | 51 µL/min/10⁶ cells
c1ccc(-c2nc(NCCn3ccnc3)c3ccccc3n2)nc1 | metabolic stability | human, liver microsomes | – | microsomal CLint | 36 µL/min/mg
CCNCCCNC/C=C\CNCCCNCC | – | human, plasma | intravenous, 100 mg, patients, infusion | clearance | 5510 mL/min
Fc1ccc(Nc2c(-c3ncccc3F)nc3ccccn23)cc1 | metabolic stability | rat, hepatocytes | – | hepatocyte CLint | 100 µL/min/10⁶ cells
COc1cc(C(=O)NC2CCN(C)CC2)c(F)cc1Nc1ncc(C(F)(F)F)c(Oc2cccc3c2C(=O)N(C)C3)n1 | – | human, plasma | oral, 10 mg, multiple doses, once daily, patients | CL/F | 20.8 L/h
COc1cc(OC)cc(-c2c(-c3ccccn3)nc3n2CCC3)c1 | metabolic stability | rat, hepatocytes | – | hepatocyte CLint | > 300 µL/min/10⁶ cells
c1ccc(-c2nc(N3CCCCCC3)c3ccccc3n2)nc1 | metabolic stability | human, liver microsomes | – | microsomal CLint | 190 µL/min/mg
